Published values gathered from unrelated publications.
Lines come from different studies, so protocols differ.

COc1ncccc1-c1cnn2ccc(N3CCN(C(=O)OC(C)C)CC3)nc12  remaining binding (Cyclin-dependent kinase-like 2 (CDKL2, Homo sapiens, UniProt Q92772); binding; competition with immobilised ligand; 1 µM): 53%
Cc1nn(C)cc1-c1nc2c(N3CCN(Cc4ccc(Cl)cc4)CC3)c(Cl)cnc2[nH]1  remaining binding (Bone morphogenetic protein receptor type-1B (BMPR1B, Homo sapiens, UniProt O00238); binding; competition with immobilised ligand; 1 µM): 100%
O=C1CC(c2c(O)cccc2O)Oc2cc(O)cc(O)c21 (centres unmarked)  inhibition (Replicase polyprotein 1ab, main protease (rep, Severe acute respiratory syndrome coronavirus 2, UniProt P0DTD1); enzyme activity; inhibitor; 20 µM): 26.5%
Nc1ncc(-c2nc(N3CCOCC3)nc(N3CCOCC3)n2)c(C(F)F)n1  remaining binding (Serine/threonine-protein kinase tousled-like 2 (TLK2, Homo sapiens, UniProt Q86UE8); binding; competition with immobilised ligand; 10 µM): 100%
CCOC(=O)c1ccc(OC(=O)CCCCCNC(=N)N)cc1  inhibition (Ubiquitin carboxyl-terminal hydrolase 2 (USP2, Homo sapiens, UniProt O75604); enzyme activity; inhibitor; 10 µM): 2%
Oc1cc(Br)cc(Br)c1Oc1ccc(Br)cc1Br  Km (Sulfotransferase 1B1 (SULT1B1, Homo sapiens, UniProt O43704); enzyme activity; substrate): 26.7 µM
CC(C)C[C@H](NC(=O)[C@H]1O[C@@H]1C(=O)O)C(=O)NCCCCN=C(N)N  inhibition (Cathepsin S (CTSS, Homo sapiens, UniProt P25774); enzyme activity; inhibitor; 0.5 µM): 97%
CCN(CC)CCCC[C@H](NC(=O)[C@H](CC(C)C)NC(=O)[C@H](C)NC(=O)[C@H](Cc1ccccc1)NC(=O)c1ccc(C(C)(C)C)cc1)C(=O)N[C@@H](CO)C(=O)OC  remaining binding (Kappa-type opioid receptor (Oprk1, Rattus norvegicus, UniProt P34975); ligand displacement; radioligand; 10 µM): 9.5%
